The text below walks through data of PMC9055537 (RSC Advances, 2020).

Where a SMILES comes first, the peptide text is derived from it. [ ]: non-standard residue; d: D form. Nva = CCC[C@H](N)C(=O)O; Aib = CC(C)(N)C(=O)O

A word on the inhibition: it is the percentage by which the read-out fell short of the control.

The target of one data set is Aβ42 (Homo sapiens, UniProt P05067). The experiment in a line: Thioflavin-T fluorescence assay, inhibition of Aβ42 aggregation. It counts as biochemical. The conditions noted are these: 24 h, read-out: % inhibition of Aβ42 aggregation (ThT fluorescence), test peptide 10 μM (1:5), Aβ42 2 μM, co-incubated 24 h at 37 °C, λex 440 nm, λem 485 nm, mean of triplicate.
Sequence of Aβ42 (P05067 672-713): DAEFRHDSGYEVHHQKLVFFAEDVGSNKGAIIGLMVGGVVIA
For the molecule `CC[C@H](C)[C@H](NC(=O)[C@@H]1CCCN1C(=O)[C@@H]1CCCN1)C(=O)N[C@@H](C)C(N)=O` [16a, Pro-Pro-Ile-Ala-NH2] (H-PPIA-NH2), the inhibition at 10 µM came out at 14.2%. Consider `CC[C@H](C)[C@H](NC(=O)[C@H](NC(=O)[C@@H](N)C(C)C)C(C)C)C(=O)N[C@@H](C)C(N)=O` [13a, Val-D-Val-Ile-Ala-NH2] (H-V[dV]IA-NH2), for which the inhibition at 10 µM amounted to 15.7%. As to `CC[C@H](C)[C@H](NC(=O)[C@@H](NC(=O)[C@@H](N)C(C)C)C(C)C)C(=O)N[C@@H](CC(C)C)C(N)=O` [15e, Val-Val-Ile-Leu-NH2] (H-VVIL-NH2), the inhibition at 10 µM is 31.2%. For `CC[C@H](C)[C@H](NC(=O)[C@@H](NC(=O)[C@@H](N)C(C)C)C(C)C)C(=O)N[C@H](C)C(N)=O` [15a, Val-Val-Ile-D-Ala-NH2] (H-VVI[dA]-NH2), the inhibition at 10 µM was 23.2%. With `CCC[C@H](N)C(=O)N[C@H](C(=O)N[C@H](C(=O)N[C@@H](C)C(N)=O)[C@@H](C)CC)C(C)C` [12e, Nva-Val-Ile-Ala-NH2] (H-[Nva]VIA-NH2), the inhibition at 10 µM was 70.3%.

`CC[C@H](C)[C@H](NC(=O)[C@@H](NC(=O)[C@@H](N)Cc1ccccc1)C(C)C)C(=O)N[C@@H](C)C(N)=O` [12b, Phe-Val-Ile-Ala-NH2] (H-FVIA-NH2): the inhibition at 10 µM worked out at 77.6%. As to `CC[C@H](C)[C@H](NC(=O)[C@@H](NC(=O)[C@@H](N)C(C)C)C(C)C)C(=O)NC(C)(C)C(N)=O` [15b, Val-Val-Ile-Aib-NH2] (H-VVI[Aib]-NH2), the inhibition at 10 µM stood at 35.1%. With `CC(C)C[C@H](NC(=O)[C@@H](NC(=O)[C@@H](N)C(C)C)C(C)C)C(=O)N[C@@H](C)C(N)=O` [14b, Val-Val-Leu-Ala-NH2] (H-VVLA-NH2), the inhibition at 10 µM amounted to 0%. With `CC[C@H](C)[C@H](NC(=O)[C@@H](NC(=O)[C@@H](N)C(C)C)C(C)C)C(=O)N[C@H](C(N)=O)C(C)C` [15d, Val-Val-Ile-Val-NH2] (H-VVIV-NH2), the inhibition at 10 µM was 11%. Take `CC[C@H](C)[C@H](NC(=O)C(C)(C)NC(=O)[C@@H](N)C(C)C)C(=O)N[C@@H](C)C(N)=O` [13d, Val-Aib-Ile-Ala-NH2] (H-V[Aib]IA-NH2): the inhibition at 10 µM is 45.3%. As to `CC[C@H](C)[C@H](NC(=O)[C@@H](NC(=O)[C@H]1CCCN1)C(C)C)C(=O)N[C@@H](C)C(N)=O` [12d, D -Pro-Val-Ile-Ala-NH2] (H-[dP]VIA-NH2), the inhibition at 10 µM was determined as 39.8%. Same read-out and setting: the same measure for `CC[C@@H](C)[C@@H](NC(=O)[C@@H](NC(=O)[C@@H](N)C(C)C)C(C)C)C(=O)N[C@@H](C)C(N)=O` [14a, Val-Val-D-Ile-Ala-NH2] (H-VV[dI]A-NH2): 21.8%. For `CC[C@@H](C)[C@@H](NC(=O)[C@@H](N)C(C)C)C(=O)N[C@H](C(=O)N[C@@H](C)C(N)=O)[C@@H](C)CC` [13b, Val-D-Ile-Ile-Ala-NH2] (H-V[dI]IA-NH2), the inhibition at 10 µM worked out at 49.4%.

Regarding `CC[C@H](C)[C@H](NC(=O)[C@@H](NC(=O)[C@H](N)C(C)C)C(C)C)C(=O)N[C@@H](C)C(N)=O` [12a, D -Val-Val-Ile-Ala-NH2] (H-[dV]VIA-NH2), the inhibition at 10 µM is 82.1%.

For the next data set, the target named is preformed Aβ42 fibrils (Homo sapiens, UniProt P05067). The experiment in a line: Thioflavin-T assay, deformation of preformed Aβ42 fibrils. It counts as biochemical. The conditions noted are these: 24 h, test peptide 0.5 μM (1:0.1), Aβ42 2 μM pre-aggregated 24 h.
Sequence of preformed Aβ42 fibrils (P05067 672-713): as above
Turning to `CC[C@H](C)[C@H](NC(=O)[C@@H](NC(=O)[C@H](N)Cc1ccccc1)C(C)C)C(=O)N[C@@H](C)C(N)=O` [12c, D-Phe-Val-Ile-Ala-NH2] (H-[dF]VIA-NH2), the “% Deformation of preformed Aβ42 fibrils” value is recorded as 33.7%.

The same data set, now with this note: 24 h, test peptide 1 μM (1:0.5), Aβ42 2 μM pre-aggregated 24 h.
In the case of `CC[C@H](C)[C@H](NC(=O)[C@@H](NC(=O)[C@H](N)Cc1ccccc1)C(C)C)C(=O)N[C@@H](C)C(N)=O` [12c, D-Phe-Val-Ile-Ala-NH2] (H-[dF]VIA-NH2), the “% Deformation of preformed Aβ42 fibrils” value was 34.9%.

The same data set, now with this note: 24 h, test peptide 2 μM (1:1), Aβ42 2 μM pre-aggregated 24 h.
For `CC[C@H](C)[C@H](NC(=O)[C@@H](NC(=O)[C@H](N)Cc1ccccc1)C(C)C)C(=O)N[C@@H](C)C(N)=O` [12c, D-Phe-Val-Ile-Ala-NH2] (H-[dF]VIA-NH2), the “% Deformation of preformed Aβ42 fibrils” value worked out at 57.5%.

Another data set has as its system PC-12 cells. Briefly: Cytotoxicity studies, MTT assay. It counts as cell-based, rat. The conditions noted are these: highest tested concentration 20 μM, 6 h, MTT OD570, triplicate. The method in brief:
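PC-12 cells were exposed to the test peptide alone at the stated dose for 6 h, with no Aβ added, and viability was read by MTT assay. Untreated cells were set as 100% (positive control). Samples were run in triplicate in three individual experiments and the readings were averaged (<5% variation).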
For orientation: Tetrazolium dyes change colour on reduction, which living cells bring about.
Consider `CC[C@H](C)[C@H](NC(=O)[C@@H](NC(=O)[C@H](N)Cc1ccccc1)C(C)C)C(=O)N[C@@H](C)C(N)=O` [12c, D-Phe-Val-Ile-Ala-NH2] (H-[dF]VIA-NH2), for which the “cytotoxicity, % viable PC-12 cells” value is “negligible cytotoxicity”.
